Assay results gathered from unrelated publications.
Each line is one published result; the experiments were not run side by side.
Target: Serine/threonine-protein kinase 17A (STK17A, Homo sapiens, UniProt Q9UEE5)
Sequence (Q9UEE5 1-414, as in one of the studies): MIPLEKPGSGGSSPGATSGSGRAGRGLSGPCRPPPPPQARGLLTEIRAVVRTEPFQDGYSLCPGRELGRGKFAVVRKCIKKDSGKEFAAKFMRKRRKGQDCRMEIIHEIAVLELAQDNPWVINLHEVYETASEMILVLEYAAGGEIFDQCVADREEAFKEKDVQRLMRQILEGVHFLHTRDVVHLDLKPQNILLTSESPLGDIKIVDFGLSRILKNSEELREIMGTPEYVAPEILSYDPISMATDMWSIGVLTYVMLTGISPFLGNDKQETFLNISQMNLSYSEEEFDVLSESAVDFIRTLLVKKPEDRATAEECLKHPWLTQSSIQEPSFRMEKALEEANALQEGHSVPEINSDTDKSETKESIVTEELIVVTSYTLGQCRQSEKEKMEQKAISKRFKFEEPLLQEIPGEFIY

For `COc1ccc2[nH]c3c4[nH]c5ccc(OC)cc5c4c4c(c3c2c1)C(=O)NC4=O`, the remaining binding was 0.4% (binding; 1 µM).
The inhibition of `CC#CC(=O)N1CCC[C@H]1c1nc(-c2ccc(C(=O)Nc3ccccn3)cc2)c2c(N)nccn12` is reported as 0% (enzyme activity, inhibitor; 1 µM).
`CCCCC(=O)Nc1ccc(-c2ccc3ncn(CCC)c(=O)c3c2)cn1` has a remaining binding of 100% (binding, competition with immobilised ligand; 0.5 µM).
For `Cc1cc(O)c(-c2ccc([C@@H](C)CN(C)C)cc2)c2c1[nH]c(=O)c1sccc12`, the inhibition was 3.3% (cell-free assay, inhibitor; 0.1 µM).
With `CC(C)S(=O)(=O)c1ccc2nccc(Nc3ccc4sc(C5CCCC5)nc4c3)c2c1` the activity vs control was 108% (enzyme activity, inhibitor; 1 µM).
`Cc1ccc(NC(=O)c2ccnc(C(F)(F)F)c2)cc1-c1cc(OCCO)nc(N2CCOCC2)c1` has a remaining binding of 91% (binding; 1 µM).
`COc1ccc2oc(-c3ccc4nc(N)oc4c3)c/c(=N\c3ccccc3NC(=O)CCN)c2c1` gave a remaining binding of 89% (binding; 1 µM).
With `C=CC(=O)N1CCC[C@@H](n2nc(-c3ccc(Oc4ccccc4)cc3)c3c(N)ncnc32)C1` the inhibition was 8% (enzyme activity, inhibitor; 1 µM).
